Test results published in ChEMBL document CHEMBL1127493, “Glycylcyclines. 1. A new generation of potent antibacterial agents through modification of 9-aminotetracyclines” (1994).
Values after ≈ are worked out from the molar mass of the structure shown.

Legend:
Assay type in all cases: functional
Escherichia coli [1] = assay: In vitro minimum inhibitory concentration against Escherichia coli UBMS 90-5 (sensitive).
Method in brief: (§1)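 Agar dilution on Mueller–Hinton II agar; inoculum (1-5) × 10^5 CFU/mL; antibiotic concentrations 32–0.004 µg/mL; plates incubated 18 h at 35 °C in forced-air incubator. MIC taken as lowest concentration inhibiting growth of the test organism (tetracycline-sensitive and tetracycline-resistant strains).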

Staphylococcus aureus [2] = assay: In vitro minimum inhibitory concentration against Staphylococcus aureus UBMS 88-7 (tet K efflux).; method in brief: as §1
Staphylococcus aureus [3] = assay: In vitro minimum inhibitory concentration against Staphylococcus aureus UBMS 90-1 (tet M ribosomal protection).; method in brief: as §1
Escherichia coli [4] = assay: In vitro minimum inhibitory concentration against Escherichia coli PRP-1 (tet A efflux).; method in brief: as §1
Staphylococcus aureus [5] = assay: In vitro minimum inhibitory concentration against Staphylococcus aureus smith (sensitive).; method in brief: as §1
Escherichia coli [6] = assay: In vitro minimum inhibitory concentration against Escherichia coli UBMS 90-4 (tet M ribosomal protection).; method in brief: as §1
Enterococcus faecalis = assay: In vitro minimum inhibitory concentration against Enterococcus faecalis ATCC 29212.; method in brief: as §1
Staphylococcus aureus [7] = assay: In vitro minimum inhibitory concentration against Staphylococcus aureus UBMS 90-3 (sensitive).; method in brief: as §1
Escherichia coli [8] = assay: In vitro minimum inhibitory concentration against Escherichia coli J3272 (tet C efflux).; method in brief: as §1
Escherichia coli [9] = assay: In vitro minimum inhibitory concentration against Escherichia coli UBMS 88-1 (tet B efflux).; method in brief: as §1
Escherichia coli [10] = assay: In vitro minimum inhibitory concentration against Escherichia coli J3272 (tet D efflux).; method in brief: as §1

Row | Structure (SMILES) | MIC (Escherichia coli [1]) [µg/mL] | MIC (Staphylococcus aureus [2]) [µg/mL] | MIC (Staphylococcus aureus [3]) [µg/mL] | MIC (Escherichia coli [4]) [µg/mL] | MIC (Staphylococcus aureus [5]) [µg/mL] | MIC (Escherichia coli [6]) [µg/mL] | MIC (Enterococcus faecalis) [µg/mL] | MIC (Staphylococcus aureus [7]) [µg/mL] | MIC (Escherichia coli [8]) [µg/mL] | MIC (Escherichia coli [9]) [µg/mL] | MIC (Escherichia coli [10]) [µg/mL]
1 | CN(C)[C@@H]1C(=O)C(C(N)=O)=C(O)[C@@]2(O)C(=O)C3=C(O)c4c(O)c(N)cc(I)c4CC3CC12.O=S(=O)(O)O (some centres not stated) | 4 | 0.5 | 0.5 | > 32 | < 0.015 | > 32 | 0.12 | 0.03 | > 32 | > 32 | 
2 | CC(=O)Nc1cc(I)c2c(c1O)C(O)=C1C(=O)[C@]3(O)C(O)=C(C(N)=O)C(=O)[C@@H](N(C)C)C3CC1C2.O=S(=O)(O)O (some centres not stated) | 16 | 16 | 1 | > 128 | 0.12 | > 128 | 0.25 | 0.12 | > 128 | > 128 | 
3 | CCN(CC)c1cc(NC(C)=O)c(O)c2c1CC1CC3[C@H](N(C)C)C(=O)C(C(N)=O)=C(O)[C@@]3(O)C(=O)C1=C2O (some centres not stated) | 32 (≈ 59 µM) | 2 (≈ 3.69 µM) | 2 (≈ 3.69 µM) | > 32 | 0.12 (≈ 0.221 µM) | 32 (≈ 59 µM) | 0.25 (≈ 0.461 µM) | 0.12 (≈ 0.221 µM) | > 32 | 32 (≈ 59 µM) | 
4 | CN(C)c1cc(NC=O)c(O)c2c1CC1CC3[C@H](N(C)C)C(=O)C(C(N)=O)=C(O)[C@@]3(O)C(=O)C1=C2O (some centres not stated) | 0.25 (≈ 0.499 µM) | 4 (≈ 7.99 µM) | 0.06 (≈ 0.12 µM) | 16 (≈ 32 µM) | 0.03 (≈ 0.0599 µM) | 1 (≈ 2 µM) | 0.03 (≈ 0.0599 µM) | 0.03 (≈ 0.0599 µM) | > 32 | > 32 | 8 (≈ 16 µM)
5 | CC(=O)Nc1cc(N(C)C)c2c(c1O)C(O)=C1C(=O)[C@]3(O)C(O)=C(C(N)=O)C(=O)[C@@H](N(C)C)C3CC1C2 (some centres not stated) | 8 (≈ 15.5 µM) | 8 (≈ 15.5 µM) | 1 (≈ 1.94 µM) | > 32 | 0.25 (≈ 0.486 µM) | 4 (≈ 7.77 µM) | 0.25 (≈ 0.486 µM) | 0.25 (≈ 0.486 µM) | > 32 | > 32 | 
6 | CN(C)[C@@H]1C(=O)C(C(N)=O)=C(O)[C@@]2(O)C(=O)C3=C(O)c4c(ccc(NC=O)c4O)CC3CC12.O=S(=O)(O)O (some centres not stated) | 0.25 | > 32 | 1 | > 32 | 0.03 | 1 | 0.06 | < 0.015 | > 32 | 32 | 
7 | CN(C)c1ccc(O)c2c1C[C@H]1C[C@H]3[C@H](N(C)C)C(O)=C(C(N)=O)C(=O)[C@@]3(O)C(O)=C1C2=O [MINOCYCLINE] | 1 (≈ 2.19 µM) | 0.25 (≈ 0.546 µM) | 4 (≈ 8.74 µM) | 4 (≈ 8.74 µM) | 0.12 (≈ 0.262 µM) | > 32 |  | 0.12 (≈ 0.262 µM) | 4 (≈ 8.74 µM) | 16 (≈ 35 µM) | 8 (≈ 17.5 µM)
8 | CCN(CC)c1cc(N)c(O)c2c1CC1CC3[C@H](N(C)C)C(=O)C(C(N)=O)=C(O)[C@@]3(O)C(=O)C1=C2O.Cl (some centres not stated) | 1 | 0.06 | 2 | 2 | 0.03 | 32 | 0.12 | 0.03 | 4 | 2 | 
9 | CN(C)[C@@H]1C(=O)C(C(N)=O)=C(O)[C@@]2(O)C(=O)C3=C(O)c4c(ccc(N)c4O)CC3CC12.O=S(=O)(O)O (some centres not stated) | 1 | 4 | 8 | 32 | 0.03 | 16 | 0.5 | < 0.015 | > 32 | > 32 | 
10 | CN(C)[C@@H]1C(=O)C(C(N)=O)=C(O)[C@@]2(O)C(=O)C3=C(O)c4c(O)c(NC=O)cc(I)c4CC3CC12.O=S(=O)(O)O (some centres not stated) | 0.5 | 16 | 4 | > 32 | 0.03 | 32 | 0.25 | 0.03 | > 32 | > 32 | 
11 | CC(=O)Nc1ccc2c(c1O)C(O)=C1C(=O)[C@]3(O)C(O)=C(C(N)=O)C(=O)[C@@H](N(C)C)C3CC1C2.O=S(=O)(O)O (some centres not stated) | 8 | 32 | 2 | > 32 | 0.12 | 8 | 0.25 | 0.12 | > 32 | > 32 | 0.5
12 | CN(C)c1cc(NC(=O)CN)c(O)c2c1CC1CC3[C@H](N(C)C)C(=O)C(C(N)=O)=C(O)[C@@]3(O)C(=O)C1=C2O.O=C(O)C(F)(F)F (some centres not stated) | 2 | > 32 | 2 | 32 | 1 | 1 | 0.25 | 0.5 | 32 | 2 | 2
13 | CN(C)CC(=O)Nc1ccc2c(c1O)C(=O)C1=C(O)[C@]3(O)C(O)=C(C(N)=O)C(=O)[C@@H](N(C)C)C3CC1C2.Cl (some centres not stated) | 0.12 | 1 | 0.12 | 1 | 0.12 | 0.12 | 0.03 | 0.06 | 0.5 | 0.25 | 0.12
14 | CN(C)CC(=O)Nc1cc(N(C)C)c2c(c1O)C(=O)C1=C(O)[C@]3(O)C(O)=C(C(N)=O)C(=O)[C@@H](N(C)C)C3CC1C2.Cl (some centres not stated) | 0.25 | 2 | 0.25 | 2 | 0.12 | 0.25 | 0.06 | 0.06 | 1 | 0.25 | 0.12
15 | CCN(CC)c1cc(NC(=O)CN(C)C)c(O)c2c1CC1CC3[C@H](N(C)C)C(=O)C(C(N)=O)=C(O)[C@@]3(O)C(=O)C1=C2O.Cl (some centres not stated) | 1 | 1 | 0.5 | 4 | 0.5 | 1 | 0.25 | 0.5 | 4 | 1 | 0.5
16 | CN(C)c1cc(N)c(O)c2c1CC1CC3[C@H](N(C)C)C(=O)C(C(N)=O)=C(O)[C@@]3(O)C(=O)C1=C2O.Cl (some centres not stated) | 0.5 | 0.25 | 0.5 | 4 | 0.06 | 8 | 0.25 | 0.06 | 16 | 32 | 8
17 | CCN(CC)c1cc(NC=O)c(O)c2c1CC1CC3[C@H](N(C)C)C(=O)C(C(N)=O)=C(O)[C@@]3(O)C(=O)C1=C2O (some centres not stated) | 0.5 (≈ 0.946 µM) | 0.25 (≈ 0.473 µM) | 0.5 (≈ 0.946 µM) | 32 (≈ 60.5 µM) | 0.03 (≈ 0.0568 µM) | 8 (≈ 15.1 µM) | 0.06 (≈ 0.114 µM) | 0.03 (≈ 0.0568 µM) | 32 (≈ 60.5 µM) | 16 (≈ 30.3 µM) | 
18 | CN(C)[C@@H]1C(O)=C(C(N)=O)C(=O)[C@@]2(O)C(O)=C3C(=O)c4c(O)cccc4[C@@](C)(O)[C@H]3C[C@@H]12 [TETRACYCLINE] | 1 (≈ 2.25 µM) | > 32 | > 32 | 32 (≈ 72 µM) | 0.25 (≈ 0.563 µM) | > 32 |  | 0.25 (≈ 0.563 µM) | > 32 | > 32 | 32 (≈ 72 µM)
